Results on 10 molecules are retold here after ChEMBL document CHEMBL1140996, “Synthesis and in vitro antibacterial activity of new steroidal thiosemicarbazone derivatives” (2008).

≈ marks a conversion by molar mass, not a printed value.

The test system of assay [1] is Staphylococcus aureus. Put plainly: Antibacterial activity against Staphylococcus aureus at 10 to 100 ug/mL after 18 hrs by halo zone test. In kind it is functional. A digest of the protocol: (§1)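 Disk diffusion (halo zone). Strains subcultured in BHI, 18 h at 37 °C. Cells suspended in saline by McFarland to about 10^5 CFU/mL, mixed with antibiotic agar at 40 °C and plated. 6.0 mm paper disks loaded with DMSO-stock dilutions of 10, 20, 25, 50 and 100 per mL. Inhibition zone diameter (mm) read after 18 h at 36 °C. Amoxicillin (30) disk positive control, DMSO disk negative control.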

For assay [2], the system named is Escherichia coli. Briefly: Antibacterial activity against Escherichia coli at 10 to 100 ug/mL after 18 hrs by halo zone test. It is filed as functional. Put shortly:
as §1

Assay [3] relates to Salmonella typhimurium. Put plainly: Antibacterial activity against Salmonella Typhimurium at 10 to 100 ug/mL after 18 hrs by halo zone test. In kind it is functional, Salmonella enterica subsp. enterica serovar Typhimurium. Put shortly:
as §1

The test system of assay [4] is Salmonella typhimurium. Put plainly: Antibacterial activity against Salmonella Typhimurium after 18 hrs by macro dilution test. In kind it is functional, Salmonella enterica subsp. enterica serovar Typhimurium. The conditions noted are these: Salmonella enterica. Put shortly:
(§2)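 Macro-dilution broth test. Each tube received a 24 h old inoculum, standard inoculum about 10^5 CFU/mL. Incubated 18 h at 37 °C. MIC taken visually as the lowest concentration preventing visible growth. Amoxicillin positive control, DMSO negative control.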

The subject of assay [5] is Streptococcus pyogenes. Briefly: Antibacterial activity against Streptococcus pyogenes after 18 hrs by macro dilution test. It is filed as functional. A digest of the protocol:
as §2

The subject of assay [6] is Escherichia coli. Put plainly: Antibacterial activity against Escherichia coli after 18 hrs by macro dilution test. In kind it is functional. Put shortly:
as §2

Assay [7] has as its system Staphylococcus aureus. Briefly: Antibacterial activity against Staphylococcus aureus after 18 hrs by macro dilution test. It is filed as functional. Put shortly: as §2
Assay [8] relates to Streptococcus pyogenes. Briefly: Antibacterial activity against Streptococcus pyogenes at 10 to 100 ug/mL after 18 hrs by halo zone test. It is filed as functional. Put shortly:
as §1

On to `CC(C)CCC[C@@H](C)[C@H]1CC[C@H]2[C@@H]3/C(=N/NC(=S)NC4CCCCC4)C=C4C[C@@H](Cl)CC[C@]4(C)[C@H]3CC[C@]12C`, for which the “inhibition zone (IZ)” value in the assay on Staphylococcus aureus [1] was 13.4 mm; in the assay with Escherichia coli [2] it was 11.8 mm; with Salmonella typhimurium [3] it was 14.4 mm; with Streptococcus pyogenes [8], 12.2 mm. Moreover, the minimum inhibitory concentration (MIC) with Salmonella typhimurium [4] was determined as 128 µg/mL (≈ 223 µM); against Streptococcus pyogenes [5], 64 µg/mL (≈ 111 µM); against Escherichia coli [6] it was 64 µg/mL (≈ 111 µM); with Staphylococcus aureus [7], 32 µg/mL (≈ 55.7 µM).

Regarding `CC(C)CCC[C@@H](C)[C@H]1CC[C@H]2[C@@H]3/C(=N/NC(=S)NC4CCCC4)C=C4C[C@@H](Cl)CC[C@]4(C)[C@H]3CC[C@]12C`, the “inhibition zone (IZ)” value is 16.2 mm in the assay with Staphylococcus aureus [1], 15.6 mm in the assay with Escherichia coli [2], 12.5 mm with Salmonella typhimurium [3] and 13.4 mm in the assay with Streptococcus pyogenes [8]. In addition, the MIC is 128 µg/mL (≈ 228 µM) against Salmonella typhimurium [4], 64 µg/mL (≈ 114 µM) against Streptococcus pyogenes [5], 64 µg/mL (≈ 114 µM) in the assay with Escherichia coli [6] and 64 µg/mL (≈ 114 µM) against Staphylococcus aureus [7].

For the molecule `CC(C)CCC[C@@H](C)[C@H]1CC[C@H]2[C@@H]3/C(=N/NC(=S)NC4CCCCC4)C=C4CCCC[C@]4(C)[C@H]3CC[C@]12C`, the “inhibition zone (IZ)” value in the assay on Staphylococcus aureus [1] came out at 10.2 mm; with Escherichia coli [2], 7.8 mm; in the assay with Salmonella typhimurium [3] it was 10.4 mm; with Streptococcus pyogenes [8] it was 9.2 mm. Further, the MIC against Salmonella typhimurium [4] was 256 µg/mL (≈ 474 µM); in the assay with Streptococcus pyogenes [5], 256 µg/mL (≈ 474 µM); against Escherichia coli [6], 128 µg/mL (≈ 237 µM); against Staphylococcus aureus [7], 128 µg/mL (≈ 237 µM).

Turning to `CC(C)CCC[C@@H](C)[C@H]1CC[C@H]2[C@@H]3/C(=N/NC(=S)NC4CCCC4)C=C4CCCC[C@]4(C)[C@H]3CC[C@]12C`, the “inhibition zone (IZ)” value is 10.4 mm with Staphylococcus aureus [1], 9.4 mm in the assay on Escherichia coli [2], 9.2 mm in the assay with Salmonella typhimurium [3] and 9.5 mm with Streptococcus pyogenes [8]. The MIC in the assay with Salmonella typhimurium [4] turned out to be 128 µg/mL (≈ 243 µM); with Streptococcus pyogenes [5], 128 µg/mL (≈ 243 µM); in the assay with Escherichia coli [6] it was 256 µg/mL (≈ 487 µM); in the assay on Staphylococcus aureus [7], 256 µg/mL (≈ 487 µM).

`CC(C)CCC[C@@H](C)[C@H]1CC[C@H]2[C@@H]3/C(=N/NC(=S)NC4CCCCCCC4)C=C4CCCC[C@]4(C)[C@H]3CC[C@]12C`: the “inhibition zone (IZ)” value with Staphylococcus aureus [1] is given as 9.9 mm; with Escherichia coli [2], 10 mm; in the assay on Salmonella typhimurium [3], 10.2 mm; in the assay with Streptococcus pyogenes [8], 11.3 mm. Besides, the MIC against Salmonella typhimurium [4] stood at 128 µg/mL (≈ 225 µM); against Streptococcus pyogenes [5], 128 µg/mL (≈ 225 µM); in the assay with Escherichia coli [6] it was 256 µg/mL (≈ 451 µM); in the assay with Staphylococcus aureus [7], 256 µg/mL (≈ 451 µM).

Take `CC(=O)O[C@H]1CC[C@@]2(C)C(=C/C(=N\NC(=S)NC3CCCCC3)[C@H]3[C@@H]4CC[C@H]([C@H](C)CCCC(C)C)[C@@]4(C)CC[C@@H]32)C1`: the “inhibition zone (IZ)” value was found to be 14.6 mm with Staphylococcus aureus [1], 13.2 mm with Escherichia coli [2], 14.5 mm in the assay with Salmonella typhimurium [3] and 16.8 mm in the assay on Streptococcus pyogenes [8]. Besides, the MIC in the assay with Salmonella typhimurium [4] was 64 µg/mL (≈ 107 µM); against Streptococcus pyogenes [5] it was 64 µg/mL (≈ 107 µM); against Escherichia coli [6], 32 µg/mL (≈ 53.5 µM); against Staphylococcus aureus [7] it was 64 µg/mL (≈ 107 µM).

On to `CC(=O)O[C@H]1CC[C@@]2(C)C(=C/C(=N\NC(=S)NC3CCCCCCC3)[C@H]3[C@@H]4CC[C@H]([C@H](C)CCCC(C)C)[C@@]4(C)CC[C@@H]32)C1`, for which the “inhibition zone (IZ)” value was determined as 12.6 mm in the assay on Staphylococcus aureus [1], 13.8 mm in the assay with Escherichia coli [2], 13.6 mm with Salmonella typhimurium [3] and 11.4 mm in the assay on Streptococcus pyogenes [8]. Further, the MIC was found to be 128 µg/mL (≈ 204 µM) against Salmonella typhimurium [4], 64 µg/mL (≈ 102 µM) in the assay on Streptococcus pyogenes [5], 128 µg/mL (≈ 204 µM) in the assay with Escherichia coli [6] and 128 µg/mL (≈ 204 µM) against Staphylococcus aureus [7].

Turning to `CC1(C)S[C@@H]2[C@H](NC(=O)[C@H](N)c3ccc(O)cc3)C(=O)N2[C@H]1C(=O)O` [AMOXICILLIN], the “inhibition zone (IZ)” value turned out to be 21 mm in the assay with Staphylococcus aureus [1], 20 mm in the assay on Escherichia coli [2], 25.2 mm in the assay with Salmonella typhimurium [3] and 22.2 mm in the assay on Streptococcus pyogenes [8]. Further, the MIC against Salmonella typhimurium [4], in the assay on Streptococcus pyogenes [5], in the assay with Escherichia coli [6] and in the assay with Staphylococcus aureus [7] was 32 µg/mL (≈ 87.6 µM) each time.

Regarding `CC(=O)O[C@H]1CC[C@@]2(C)C(=C/C(=N\NC(=S)NC3CCCC3)[C@H]3[C@@H]4CC[C@H]([C@H](C)CCCC(C)C)[C@@]4(C)CC[C@@H]32)C1`, the “inhibition zone (IZ)” value in the assay on Staphylococcus aureus [1] was 12.5 mm; with Escherichia coli [2], 12.4 mm; in the assay with Salmonella typhimurium [3], 14.6 mm; with Streptococcus pyogenes [8], 11.8 mm. Besides, the MIC is 64 µg/mL (≈ 110 µM) against Salmonella typhimurium [4], 64 µg/mL (≈ 110 µM) in the assay with Streptococcus pyogenes [5], 32 µg/mL (≈ 54.8 µM) in the assay with Escherichia coli [6] and 32 µg/mL (≈ 54.8 µM) with Staphylococcus aureus [7].

As for `CC(C)CCC[C@@H](C)[C@H]1CC[C@H]2[C@@H]3/C(=N/NC(=S)NC4CCCCCCC4)C=C4C[C@@H](Cl)CC[C@]4(C)[C@H]3CC[C@]12C`, the “inhibition zone (IZ)” value in the assay with Staphylococcus aureus [1] is recorded as 15.6 mm; in the assay with Escherichia coli [2], 12.4 mm; with Salmonella typhimurium [3] it was 14.6 mm; in the assay with Streptococcus pyogenes [8], 14 mm. The MIC was 128 µg/mL (≈ 212 µM) against Salmonella typhimurium [4], 128 µg/mL (≈ 212 µM) with Streptococcus pyogenes [5], 64 µg/mL (≈ 106 µM) with Escherichia coli [6] and 64 µg/mL (≈ 106 µM) against Staphylococcus aureus [7].

For orientation: MIC means the smallest concentration in the dilution series that meets the test's criterion for growth inhibition. A high value points to a less susceptible organism.
